{"data": "Measurements from different studies", "target": "Serine/threonine-protein kinase 10 (STK10, Homo sapiens, UniProt O94804)"}
{"SMILES": "COc1cnc(Nc2cccc(S(N)(=O)=O)c2)nc1N1CCN(c2ccccc2)CC1", "assay": "binding, competition with immobilised ligand", "setting": "1 µM", "remaining binding": "100%"}
{"SMILES": "CCCOc1ccc([C@H]2[C@H](C(=O)O)[C@@H](c3ccc4c(c3)OCO4)CN2CC(=O)Nc2c(CC)cccc2CC)cc1", "assay": "cell-free assay, competition with immobilised ligand", "setting": "1 µM", "remaining binding": "97%"}
{"SMILES": "N[C@@H]1CCN(c2nccc(-c3cnn4ncccc34)n2)C1", "assay": "binding", "setting": "1 µM", "remaining binding": "100%"}
{"SMILES": "O=C(c1ccc(Nc2ncc(Cl)c(-c3ccc(Cl)s3)n2)cc1)N1CCC(N2CCCC2)CC1", "assay": "binding, competition with immobilised ligand", "setting": "1 µM", "remaining binding": "28%"}
{"SMILES": "c1cnn2ncc(-c3ccnc(N4CCC45COC5)n3)c2c1", "assay": "binding", "setting": "1 µM", "remaining binding": "91%"}
{"SMILES": "CS(=O)(=O)c1cc(C2(NC(=O)c3cncc4c3cnn4-c3ccc(F)cc3)CC2)ccn1", "assay": "cell-free assay, competition with immobilised ligand", "setting": "1 µM", "remaining binding": "99%"}
{"SMILES": "CN(C)c1nccc(-c2cnn3ncccc23)n1", "assay": "binding", "setting": "1 µM", "remaining binding": "100%"}
{"SMILES": "Cc1c(NC(=O)c2cc(C(N)=O)nc3cc(F)ccc23)c(C(F)(F)F)nn1Cc1ccc(C(C)(C)C)cc1", "assay": "cell-free assay, competition with immobilised ligand", "setting": "1 µM", "remaining binding": "88%"}
{"SMILES": "c1cncc(-c2cccc(Nc3nccc(NC4CCCCC4)n3)c2)c1", "assay": "binding, competition with immobilised ligand", "setting": "10 µM", "remaining binding": "38%"}
{"SMILES": "CN(C(=O)c1ccccc1)c1cc(N(C)c2ccc3c(c2)CCc2ccc(C(=O)NCCN4CCOCC4)cc2C3=O)ccc1F", "assay": "cell-free assay, competition with immobilised ligand", "setting": "1 µM", "remaining binding": "100%"}
{"SMILES": "C[C@H]1CCN(c2nccc(-c3cnn4ncccc34)n2)C1", "assay": "binding", "setting": "1 µM", "remaining binding": "100%"}
{"SMILES": "O=C(c1ccc(Nc2nccc(-c3cc4ccccc4s3)n2)cc1)N1CCC(N2CCCC2)CC1", "assay": "binding, competition with immobilised ligand", "setting": "1 µM", "remaining binding": "58%"}
{"SMILES": "COc1ccnn2ncc(-c3ccnc(N(C)C)n3)c12", "assay": "binding", "setting": "1 µM", "remaining binding": "95%"}
{"SMILES": "CC(=O)N1CCC(c2ccc(C(=O)NC3=NCCN3)cc2C(F)(F)F)CC1", "assay": "cell-free assay, competition with immobilised ligand", "setting": "1 µM", "remaining binding": "100%"}
{"SMILES": "COc1cnc(Nc2cccc(S(N)(=O)=O)c2)nc1N1CCN(c2ccccc2)C(=O)C1", "assay": "binding, competition with immobilised ligand", "setting": "1 µM", "remaining binding": "100%"}
{"SMILES": "C[C@@H]1CN(c2cc(-c3nn(C)c4ccc(OC5(C)CC5)cc34)ncn2)C[C@H](C)O1", "assay": "cell-free assay, competition with immobilised ligand", "setting": "1 µM", "remaining binding": "91%"}
{"SMILES": "O=C(c1ccc(Nc2ncc(Cl)c(-c3cc4ccccc4s3)n2)cc1)N1CCC(N2CCCC2)CC1", "assay": "binding, competition with immobilised ligand", "setting": "1 µM", "remaining binding": "43%"}
{"SMILES": "O=C(Nc1c[nH]nc1C(=O)NC1CCNCC1)c1cc(F)cc(F)c1", "assay": "binding, competition with immobilised ligand", "setting": "1 µM", "remaining binding": "100%"}
{"SMILES": "CC1CCCN1c1nccc(-c2cnn3ncccc23)n1 (centres unmarked)", "assay": "binding", "setting": "1 µM", "remaining binding": "96%"}
{"SMILES": "CCN1CCN(Cc2ccc(C(=O)Nc3ccc(C)c(Oc4ccc5c(c4)CC(=O)N5)c3)cc2C(F)(F)F)CC1", "assay": "binding, competition with immobilised ligand", "setting": "1 µM", "remaining binding": "3.2%"}
